Assay outcomes as filed in PubChem BioAssay.
Sampled rows, rich in hits. Any-hit rate of the full collection: about 0.79%.
UCH37 inh – blocks the human deubiquitinase UCH37; purified proteasome/UCH37, Ub-AMC cleavage fluorescence; Q9Y5K5; 0.33% of 330,000 active; inhibition, % (concentration not given with the values);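 active means mean inhibition over replicate wells above about 20%, limit read from the data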
Target sequence (Q9Y5K5 whole entry, looked up): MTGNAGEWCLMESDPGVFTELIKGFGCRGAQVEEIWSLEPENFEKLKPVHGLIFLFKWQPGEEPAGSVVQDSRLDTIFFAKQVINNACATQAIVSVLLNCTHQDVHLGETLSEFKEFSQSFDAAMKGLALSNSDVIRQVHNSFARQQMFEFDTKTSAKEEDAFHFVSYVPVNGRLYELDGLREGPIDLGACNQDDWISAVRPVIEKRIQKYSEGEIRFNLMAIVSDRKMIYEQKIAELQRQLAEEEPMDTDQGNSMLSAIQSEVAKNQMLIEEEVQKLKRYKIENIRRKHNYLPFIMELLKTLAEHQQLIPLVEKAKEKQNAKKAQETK
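Material: Human UCH37 enzyme supplied as purified proteasome complex | Schedule: 30 min preincubation with enzyme, 25 min cleavage at room temperature | Detection: AMC fluorescence 355/460 nm | Measure: % inhibition of Ub-AMC cleavage fluorescence | Controls: Wells without proteasome as full block, compound-free enzyme plus substrate as uninhibited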
PKA-R2B act – activators of human PKA-R2B complex | PKA-R2B holoenzyme dissociation, Cy5-IP20 fluorescence polarization; R2B truncated from residue 108, S112A mutant; 0% DMSO only, 100% 113 µM cGMP | 0.079% of 340,000 active | activation, % at 11.4 µM | P22694+P31323 | AID 504700;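 active means activation above a cutoff set at the mean over all compounds plus 3 SD, cut at about 18% in these data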;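 further: higher means more holoenzyme dissociation and a rise in polarization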
PKA-R1A activ – activates the PKA-R1A holoenzyme complex; P00514+P68181; activation, % at 11.4 µM; 0.083% of 340,000 active; PKA-R1A dissociation, Cy5-IP20 fluorescence polarization; scaled: DMSO 0%, 113 µM cGMP 100%;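 active means percent activation above the mean of all tested compounds plus 3 SD, cut at about 19% in these data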;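 further: higher means more PKAc released from R1A so a rise in polarization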
Rin1-Abl PPI inh – human Rin1-Abl interaction inhibition | P00519+Q13671 | 0.4% of 360,000 active | TR-FRET Rin1/Abl binding, biochemical | inhibition, % at 7.35 µM; in the data active means inhibition above about 5%, passing the limit was not always enough
Rin1 Abl conf – confirmation of inhibitors of human Rin1-Abl interaction. shares compounds with Rin1-Abl PPI inh. TR-FRET Rin1-Abl binding, purified proteins. inhibition, % at 7.35 µM. 49% of 1,300 active. AID 602124
GFP quench – GFP fluorescence interference artifact | shares compounds with Rin1-Abl PPI inh | inhibitors/quenchers counterscreen | inhibition, % at 6.75 µM | 8.5% of 1,300 active | AID 602125;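 further: ABL1-eGFP fusion protein alone without its partner RIN1-SBP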
GFP quench DR – GFP fluorescence interference dose response. shares compounds with Rin1-Abl PPI inh. GFP fluorescence interference/quenching counterscreen. IC50, µM. 230 tested, under 10 active. AID 602182; call rule not given here;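 further: ABL1-eGFP fusion protein alone without its RIN1 binding partner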
A number is an active result; i = inactive; nt = not tested or not shown. Unless noted, no stated cut-off is given here; in the data, active means inhibition above about 6.5%; inactive means the rest.

SMILES	UCH37 inh	PKA-R2B act	PKA-R1A activ	Rin1-Abl PPI inh	Rin1 Abl conf	GFP quench	others
Cc1ccc(NC(=O)C2CC(=O)n3c(nc4ccccc43)N2)cc1Cl (stereo not given)	i	i	i	i	nt	nt
COc1ccc(/C=C/C(=O)N(C)C2CCCCC2)cc1Br	i	i	i	i	nt	nt
Cc1cccc(OCCC(=O)OC(C)C(=O)Nc2ccc(Cl)cn2)c1 (stereo not given)	i	i	i	i	nt	nt
Cc1cccc(N/N=C/c2ccc(O)c(O)c2O)c1	nt	i	i	26	23	13
CC1(c2nnc(-c3ccncc3)o2)CC(c2ccc(Cl)cc2)=NO1 (stereo not given)	i	i	i	17.0	22.9	i
CC(=O)Nc1ccc(-c2ccnc3c2CC(C)(C(=O)NCc2ccc(N4CCN(C)CC4)cc2)O3)cc1 (stereo not given)	nt	nt	nt	8.7	6.6	i
O=C(COc1ccc(-c2ccccc2)cc1)N1CCCC1	i	i	i	i	nt	nt
CCCCn1c2ccccc2c2cc(CC(N)=O)ccc21	i	i	i	i	nt	nt
COc1ccccc1CN1CCC(CNS(=O)(=O)c2cc(-c3cc(C)no3)ccc2OC)CC1	i	i	i	12	i	i
O=[N+]([O-])c1ccc(N/N=C/c2ccc(O)c(O)c2O)c(S(=O)(=O)N2CCOCC2)c1	nt	i	i	14	9.5	13
CCOC(=O)CCCCCC(=O)Nc1ccc2c(c1)C(=O)N([C@H](C)CO)C[C@@H](C)[C@H](CN(C)Cc1ccc3c(c1)OCO3)O2	i	i	i	i	nt	nt
COc1ccc(C(NC(C)=O)c2cc(Cl)c3cccnc3c2O)cc1 (stereo not given)	i	i	i	8.2	7.0	i
COc1ccc(S(=O)(=O)NC(C)C(=O)NCc2cccnc2)cc1OC (stereo not given)	i	i	i	8.4	i	i
O=C(NNC(=O)c1cc(O)c(O)c(O)c1)NC1CCCCC1	i	i	i	22	22	14
Cc1cc(Br)ccc1NC(=O)CSc1nnc(CN2CCOCC2)n1C	i	i	i	10.0	i	i
O=C(CSc1nnc(SCc2ccccc2)s1)NN=C/C=C\c1ccco1	i	nt	nt	nt	nt	nt
O=C(CCc1ccc(S(=O)(=O)N2CCOCC2)cc1)N/N=C/c1ccc(O)c(O)c1O	nt	i	i	13	11	9.4
CCN(C1CCCCC1)S(=O)(=O)c1ccc(-n2cnnn2)c(C)c1	i	i	i	14	i	i
O=C(CSc1nncn1-c1ccccc1)NC1CCCC1	i	i	i	i	nt	nt
CC(=O)NC(c1ccccc1)c1cc(Cl)c2cccnc2c1O (stereo not given)	i	i	i	12	10	i
Cc1nn(C)c(C(=O)NNC(=S)NCc2ccccc2)c1Cl	i	i	i	7.3	i	i
CN(C)c1ccc(/C=C(\NC(=O)c2ccccc2)C(=O)N/N=C/c2ccc(C(=O)O)cc2)cc1	nt	i	i	i	nt	nt
Oc1c(C(c2ccccn2)N2CCCCC2)cc(Cl)c2cccnc12 (stereo not given)	i	i	i	22	14	i
COc1cc(NC(=O)CCCNC(=O)c2ccc(Cl)cc2)cc(OC)c1	i	i	i	i	nt	nt
COC(=O)c1ccc(COC(=O)c2ccc(CO)cc2)o1	i	i	i	7.3	i	i
SMILES	UCH37 inh	PKA-R2B act	PKA-R1A activ	Rin1-Abl PPI inh	Rin1 Abl conf	GFP quench	others
OC1CCCN(Cc2nc(Cc3ccccc3Cl)no2)C1 (stereo not given)	i	i	i	8.8	i	i
COc1ccc([N+](=O)[O-])cc1CSc1nnc(NC(C)=O)s1	i	i	i	i	nt	nt
CCOC(=O)C1(Cc2ccccc2)CCN(Cc2cn[nH]c2-c2ccccc2)CC1	i	i	i	9.5	i	i
O=C(OCCN1CCOCC1)c1ccc(O)cc1	i	i	i	i	nt	nt
CC(C)Oc1ccc(CN2CCCC(CO)(Cc3ccc(F)cc3)C2)cc1 (stereo not given)	i	i	i	i	nt	nt
Cc1ccc(-n2c(SCC(=O)NCc3ccco3)nnc2-c2cccnc2)cc1	i	i	i	7.4	8.4	i
CC1(c2nnc(-c3ccccc3)o2)CC(c2ccc(Cl)cc2)=NO1 (stereo not given)	i	i	i	i	nt	nt
O=C(CCc1ccc(S(=O)(=O)N2CCOCC2)cc1)N/N=C/c1ccc(F)cc1F	nt	i	i	i	nt	nt
O=C(CSc1nnc(Cn2c(=O)sc3ccccc32)n1-c1ccccc1)Nc1nccs1	i	i	i	9.6	i	i
CCCC(=O)N1CCC1(C)C(=O)NS(=O)(=O)c1ccccc1 (stereo not given)	nt	nt	nt	i	nt	nt
C=CCOc1ccc(/C=N/NC(=O)C(=O)Nc2ccccn2)cc1OC	nt	i	i	6.5	14	i
C[C@@H]1CCCCO[C@@H](CN(C)S(=O)(=O)c2cccs2)[C@@H](C)CN([C@H](C)CO)C(=O)c2cc(NS(=O)(=O)c3ccccc3)ccc2O1	nt	i	i	69	67	i	GFP quench DR=i
O=C1CN(C(=O)COc2ccccc2)CCN1	i	i	i	8.5	i	i
Cc1ccc(NC(=O)CSc2nnc(-c3cccnc3)n2-c2ccc(C)cc2)cc1	i	i	i	11.0	10.5	i
COc1ccccc1/C=C1/C(=O)N(c2ccccc2)N=C1C	nt	i	i	13	i	i
CCCCCCCC(=O)O	i	i	i	i	nt	nt
CC(C)=N/N=C1/NC(=O)C(CC(=O)Nc2cc(Cl)ccc2C)S1 (stereo not given)	i	i	i	i	nt	nt
Cc1ccccc1C(=O)N1CCC(C(=O)Nc2ccc(S(=O)(=O)N3CCCCC3)cc2)CC1	i	i	i	11.9	7.8	i
CCOC(=O)C1(Cc2ccccc2C)CCCN(C(=O)CCc2cccnc2)C1 (stereo not given)	i	i	i	i	nt	nt
CN1CCN(C(c2ccc(Cl)cc2)c2cc(Cl)c3cccnc3c2O)CC1 (stereo not given)	nt	i	i	i	nt	nt
